“And” between values parts separate entries of the source, which are not always exact repeats. Equal entries are not always repeated.
What was measured:
Canis familiaris [1] = assay: Conduction time was determined by intraduodenal administration of two dosages of 10 mg/kg (low dose) of compound in anesthetized dogs. Value was reported for experiment 2; type: functional, Canis lupus familiaris
In short: (§1)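 Anesthetized dogs; compound given intraduodenally, generally as two doses, the second a cumulative (high) dose. LV functional refractory period and conduction time measured 15, 30 and 45 min after dosing; heart rate and blood pressure measured during nonpacing intervals. Values are % change from control, given per individual animal. Active if FRP or CT prolonged by ≥12%.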

Canis familiaris [2] = assay: Conduction time was determined by intraduodenal administration of two dosages of 10 mg/kg(high dose) of compound in anesthetized dogs. Value was reported for experiment 1; type: functional, Canis lupus familiaris; in short: as §1
Canis familiaris [3] = assay: Conduction time was determined by intraduodenal administration of two dosages of 20 mg/kg (high dose) of compound in anesthetized dogs. Value was reported for experiment 2; type: functional, Canis lupus familiaris; in short: as §1
Canis familiaris [4] = assay: Conduction time was determined by intraduodenal administration of two dosages of 3 mg/kg (low dose) of compound in anesthetized dogs. Value was reported for experiment 1; type: functional, Canis lupus familiaris; in short: as §1
Canis familiaris [5] = assay: Heart rate was determined by intraduodenal administration of two dosages of 20 mg/kg of (high dose) compound in anesthetized dogs. Value was reported for experiment 2; type: functional, Canis lupus familiaris; in short: as §1
Canis familiaris [6] = assay: Heart rate was determined by intraduodenal administration of two dosages of 3 mg/kg of (low dose) compound in anesthetized dogs. Value was reported for experiment 1; type: functional, Canis lupus familiaris; in short: as §1
Canis familiaris [7] = assay: Left ventricular refractory period was determined by intraduodenal administration of two dosages of 20 mg/kg of (high dose) compound in anesthetized dogs. Value was reported for experiment 2; type: functional, Canis lupus familiaris, Cardiac ventricle
Canis familiaris [8] = assay: Heart rate was determined by intraduodenal administration of two dosages of 10 mg/kg of (high dose) compound in anesthetized dogs. Value was reported for experiment 1; type: functional, Canis lupus familiaris; in short: as §1
Canis familiaris [9] = assay: Heart rate was determined by intraduodenal administration of two dosages of 10 mg/kg of (low dose) compound in anesthetized dogs. Value was reported for experiment 2; type: functional, Canis lupus familiaris; in short: as §1
Canis familiaris [10] = assay: Left ventricular refractory period was determined by intraduodenal administration of two dosages of 10 mg/kg of (high dose) compound in anesthetized dogs. Value was reported for experiment 1; type: functional, Canis lupus familiaris, Cardiac ventricle
In short: (§2)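 Anesthetized dogs received two intraduodenal doses, the second cumulative (low dose/high dose). Left ventricular FRP and CT were measured 15, 30 and 45 min after dosing. Heart rate and mean blood pressure were taken during nonpacing intervals. Values are percent change from control. The vehicle was 5% dextrose in water/tragacanth. Activity was defined as ≥12% prolongation of FRP or CT.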

Canis familiaris [11] = assay: Left ventricular refractory period was determined by intraduodenal administration of two dosages of 10 mg/kg of (low dose) compound in anesthetized dogs. Value was reported for experiment 2; type: functional, Canis lupus familiaris, Cardiac ventricle; in short: as §2
Canis familiaris [12] = assay: Left ventricular refractory period was determined by intraduodenal administration of two dosages of 3 mg/kg of (low dose) compound in anesthetized dogs. Value was reported for experiment 1; type: functional, Canis lupus familiaris, Cardiac ventricle; in short: as §2
Canis familiaris [13] = assay: Left ventricular refractory period was determined by intravenous administration of two dosages of 3 mg/kg of compound in anesthetized dogs. Value was reported for experiment 1; type: functional, Canis lupus familiaris, Cardiac ventricle
Canis familiaris [14] = assay: Left ventricular refractory period was determined by intravenous administration of two dosages of 3 mg/kg of compound in anesthetized dogs. Value was reported for experiment 2; type: functional, Canis lupus familiaris, Cardiac ventricle
Canis familiaris [15] = assay: Mean arterial blood pressure was determined by intraduodenal administration of two dosages of 10 mg/kg of (high dose) compound in anesthetized dogs. Value was reported for experiment 1; type: functional, Canis lupus familiaris; in short: as §2
Canis familiaris [16] = assay: Mean arterial blood pressure was determined by intraduodenal administration of two dosages of 20 mg/kg of (high dose) compound in anesthetized dogs. Value was reported for experiment 2; type: functional, Canis lupus familiaris
Canis familiaris [17] = assay: Mean arterial blood pressure was determined by intraduodenal administration of two dosages of 3 mg/kg of (low dose) compound in anesthetized dogs. Value was reported for experiment 1; type: functional, Canis lupus familiaris; in short: as §2
Canis familiaris [18] = species: Canis familiaris; assay: In vitro electrophysiological evaluation in canine cardiac Purkinje fibres reported as percent change Vmax concentration range of 0.1-100 uM; type: functional; conditions: Canis lupus familiaris; Purkinje fiber
In short: (§3)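 Canine cardiac Purkinje fibres, intracellular microelectrode recording, paced at a basic cycle length of 1 s. APD95 and Vmax read simultaneously. Compound: 10 mM stock in deionized water, diluted into Tyrode's solution, tested over the stated concentration range. Each fibre used once as its own control. Result is % change from control, given at 10 µM or as the maximum with its concentration. M = <10% decrease or an increase in Vmax.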

Canis familiaris [19] = species: Canis familiaris; assay: In vitro electrophysiological evaluation in canine cardiac Purkinje fibres reported as percent change Vmax concentration range of 0.1-100 uM; Minimal (<IO%increase or a decrease in CT); type: functional; conditions: Canis lupus familiaris; Purkinje fiber; in short: as §3
Canis familiaris [20] = species: Canis familiaris; assay: In vitro electrophysiological evaluation in canine cardiac Purkinje fibres reported as percent change Vmax concentration range of 0.1-10 uM; Minimal (<IO%increase or a decrease in CT); type: functional; conditions: Canis lupus familiaris; Purkinje fiber; in short: as §3
Canis familiaris [21] = species: Canis familiaris; assay: In vitro electrophysiological activity in canine cardiac Purkinje fibres given as maximum % change for action potential duration at 0.1-100 uM concentration; type: functional, Canis lupus familiaris, Purkinje fiber
In short: (§4)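 Canine cardiac Purkinje fibres, intracellular recording at 1 s basic cycle length, over cumulative concentration ranges. Compound 10 mM stock in deionized water diluted into Tyrode's. Each fibre used once as its own control. Value is the maximum % change from control in APD at 95% repolarization, with the concentration where it occurred; both values given if a biphasic response (>20% reversal) occurred.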

Canis familiaris [22] = species: Canis familiaris; assay: In vitro electrophysiological activity in canine cardiac Purkinje fibres given as maximum % change for action potential duration at 0.1-10 uM concentration; type: functional, Canis lupus familiaris, Purkinje fiber; in short: as §4
Canis familiaris [23] = species: Canis familiaris; assay: In vitro electrophysiological evaluation in canine cardiac Purkinje fibres reported as % change for action potential duration at 0.1-10 uM concentration range; type: functional, Canis lupus familiaris, Purkinje fiber; in short: as §3
Canis familiaris [24] = species: Canis familiaris; assay: In vitro electrophysiological evaluation in canine cardiac Purkinje fibres reported as maximum percent change Vmax concentration range of 0.1-100 uM; type: functional; conditions: Canis lupus familiaris; Purkinje fiber; in short: as §3
Canis familiaris [25] = species: Canis familiaris; assay: In vitro electrophysiological evaluation in canine cardiac Purkinje fibres reported as maximum percent change Vmax concentration range of 0.1-100 uM; Minimal (<IO%increase or a decrease in CT); type: functional; conditions: Canis lupus familiaris; Purkinje fiber; in short: as §3
Canis familiaris [26] = species: Canis familiaris; assay: (§5) In vitro electrophysiological evaluation in canine cardiac Purkinje fibres reported as % change for action potential duration at 0.1-100 uM concentration range; type: functional, Canis lupus familiaris, Purkinje fiber; in short: as §3
Canis familiaris [27] = species: Canis familiaris; assay: as §5; type: functional, Canis lupus familiaris, Purkinje fiber; in short: as §3; remark: listed apart in the source
Canis familiaris [28] = assay: Effective dose administered intravenously to elicit Antiarrhythmic efficacy in anesthetized dogs was reported. Value in parenthesis indicates no. of animals effective at that dose.; type: functional, Canis lupus familiaris, Heart
In short: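 Dogs are anesthetized and the chest reopened. Stimulating and recording electrodes go on the myocardium. Reproducible PES-induced sustained VT or VF is confirmed first; SVT is ended by burst pacing and VF by DC countershock. Compound is given iv in 0.9% saline and inducibility retested. A dose counts as effective when SVT/VF cannot be reinduced in two of three animals.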

Canis familiaris [29] = assay: Mean arterial blood pressure was determined by intraduodenal administration of two dosages of 10 mg/kg of (low dose) compound in anesthetized dogs. Value was reported for experiment 2; type: functional, Canis lupus familiaris

Question: How did the CT (Canis familiaris [1]) turn out when `Cl.Clc1ccc(C/C=C2\CN3CCC2CC3)cc1` was run?
Answer: Its CT is 0%.

Question: What about the CT (Canis familiaris [2]) of the same compound?
Answer: The CT was 3%.

Question: What about the CT (Canis familiaris [3]) of the same compound?
Answer: The CT was -4%.

Question: What about the CT (Canis familiaris [4]) of the same compound?
Answer: The CT was 0%.

Question: What about the HR (Canis familiaris [5]) of the same compound?
Answer: Its HR is 1%.

Question: And the HR (Canis familiaris [6])?
Answer: Its HR is -2%.

Question: What about the “LV FRP” value (Canis familiaris [7]) of the same compound?
Answer: Its value is 2%.

Question: And the HR (Canis familiaris [8])?
Answer: Its HR is 4%.

Question: What about the HR (Canis familiaris [9]) of the same compound?
Answer: Its HR is -1%.

Question: What about the “LV FRP” value (Canis familiaris [10]) of the same compound?
Answer: Its value is 3%.

Question: What about the “LV FRP” value (Canis familiaris [11]) of the same compound?
Answer: Its value is 3%.

Question: What about the “LV FRP” value (Canis familiaris [12]) of the same compound?
Answer: Its value is 5%.

Question: What about the “LV FRP” value (Canis familiaris [13]) of the same compound?
Answer: Its value is 17%.

Question: What about the “LV FRP” value (Canis familiaris [14]) of the same compound?
Answer: Its value is 15%.

Question: And the Mean blood pressure (Canis familiaris [15])?
Answer: Its Mean blood pressure is 25%.

Question: What about the Mean blood pressure (Canis familiaris [16]) of the same compound?
Answer: The Mean blood pressure was 12%.

Question: And the Mean blood pressure (Canis familiaris [17])?
Answer: The Mean blood pressure was 19%.

Question: What about the Vmax (Canis familiaris [18]) of the same compound?
Answer: The Vmax was -12%.

Question: And the Vmax (Canis familiaris [19])?
Answer: The Vmax was < 10%.

Question: And the Vmax (Canis familiaris [20])?
Answer: The Vmax was < 10%.

Question: What about the APD95 (Canis familiaris [21]) of the same compound?
Answer: Its APD95 is 35% and 50%.

Question: And the APD95 (Canis familiaris [22])?
Answer: The APD95 was 29%.

Question: And the APD95 (Canis familiaris [23])?
Answer: The APD95 was 29%.

Question: And the Vmax (Canis familiaris [24])?
Answer: The Vmax was -59%.

Question: What about the Vmax (Canis familiaris [25]) of the same compound?
Answer: The Vmax was < 10%.

Question: What about the APD95 (Canis familiaris [26]) of the same compound?
Answer: The APD95 was 50%.

Question: What about the APD95 (Canis familiaris [27]) of the same compound?
Answer: Its APD95 is 16%.

Question: What about the Effective dose (Canis familiaris [28]) of the same compound?
Answer: The Effective dose was 0.1 mg/kg and 0.3 mg/kg.

Question: And the Mean blood pressure (Canis familiaris [29])?
Answer: Its Mean blood pressure is 12%.

From ChEMBL document CHEMBL1123566, “Synthesis and cardiac electrophysiological activity of 2- and 3-[(substituted phenyl)alkyl]quinuclidines. Structure-activity relationships” (1987)
